The text below walks through data of paper PMC12198371 (Nature Communications, 2025).

Positions of bridges follow the written chain, without caps; N, C: chain ends. Residues, ends and D or L forms follow the SMILES beside them. No end group written: not given here.

The target of experiment [1] is T1, aldolase (PT1) (Oryctolagus cuniculus, UniProt P00883).
T1 sequence (P00883 1-364): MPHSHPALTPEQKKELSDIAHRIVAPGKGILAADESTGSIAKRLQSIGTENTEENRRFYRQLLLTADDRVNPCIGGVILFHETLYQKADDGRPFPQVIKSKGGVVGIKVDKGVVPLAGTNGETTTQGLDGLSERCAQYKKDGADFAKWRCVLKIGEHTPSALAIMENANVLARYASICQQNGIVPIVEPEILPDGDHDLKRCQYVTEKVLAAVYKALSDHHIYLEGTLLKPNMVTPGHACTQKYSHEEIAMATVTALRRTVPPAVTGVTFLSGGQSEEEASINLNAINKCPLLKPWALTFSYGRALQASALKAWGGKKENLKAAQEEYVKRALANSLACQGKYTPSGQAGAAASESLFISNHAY
The experiment in a line: Yeast surface display titration. Format: binding, rabbit.

In experiment [2] the target is T1, aldolase (PT1). The experiment in a line: Surface plasmon resonance. The conditions noted are these: PT1 (tetrameric), 600 pM vs 326 nM. Format: binding, rabbit. The method, boiled down: (§1)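 Targets were amine-coupled with EDC/NHS, then ethanolamine pH 8.5. PT1 was coupled at 200 µg/mL and PT5 at 30 µg/mL, both in 10 mM NaAc pH 5.2. PT3 was coupled at 10 µg/mL in 10 mM NaAc pH 4.5. Two-fold dilutions of chemically synthesised peptide were run in PBS pH 7.4 with 0.005% Tween-20 and 2% DMSO, at 25 °C and 30 µL/min. KD, kon and koff were recorded.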

The next experiment addresses streptavidin (PT2) (Streptomyces avidinii, UniProt P22629). The experiment in a line: Yeast surface display titration. Format: binding.
For a further experiment, the target named is α-chymotrypsin (PT5) (Bos taurus, UniProt P00766). Kind of experiment: Yeast surface display titration. Type of experiment: binding, bovine.
In experiment [3] the target is bovine α-chymotrypsin (PT5) (Bos taurus, UniProt P00766). The experiment in a line: Residual enzyme activity, chromogenic substrate. Format: biochemical.
For another experiment, the system named is strep-tactin (PH2.1). Kind of experiment: Yeast surface display titration, specificity. Format: binding. The conditions noted are these: from KDapp values.
The target in a further experiment is carbonic anhydrase (PT4) (Bos taurus, UniProt P00921). Kind of experiment: Yeast surface display titration. Type of experiment: binding, bovine. The settings on record: ratio of KDapp values.
Chain of carbonic anhydrase (PT4) (P00921 whole entry): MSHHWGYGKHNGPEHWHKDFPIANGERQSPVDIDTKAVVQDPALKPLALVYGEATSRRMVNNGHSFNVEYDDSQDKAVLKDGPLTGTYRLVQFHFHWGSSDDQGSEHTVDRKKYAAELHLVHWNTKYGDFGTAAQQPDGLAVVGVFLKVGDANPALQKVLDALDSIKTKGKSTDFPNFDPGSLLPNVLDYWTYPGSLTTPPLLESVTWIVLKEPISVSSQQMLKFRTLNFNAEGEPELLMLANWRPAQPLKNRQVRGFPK
Another experiment concerns the target α-chymotrypsin. The settings on record: natural inhibitor, Fig. 9d; cited from earlier work.
Experiment [4] concerns the target carbapenemase GES-5 (PT3) (Klebsiella pneumoniae, UniProt Q09HD0). The experiment in a line: Surface plasmon resonance. Type of experiment: binding. The conditions noted are these: soluble chemically synthesised isomers of MP3.2. The method, boiled down: as §1
A general note: In SPR one partner is held on a chip, and binding of the other changes the refractive index at the surface.

Chain of streptavidin (PT2) (P22629 37-163 limits assumed): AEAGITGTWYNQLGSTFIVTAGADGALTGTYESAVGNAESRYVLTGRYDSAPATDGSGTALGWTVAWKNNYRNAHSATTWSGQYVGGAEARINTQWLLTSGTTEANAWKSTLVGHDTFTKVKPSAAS
Chain of carbapenemase GES-5 (PT3) (Q09HD0 19-287): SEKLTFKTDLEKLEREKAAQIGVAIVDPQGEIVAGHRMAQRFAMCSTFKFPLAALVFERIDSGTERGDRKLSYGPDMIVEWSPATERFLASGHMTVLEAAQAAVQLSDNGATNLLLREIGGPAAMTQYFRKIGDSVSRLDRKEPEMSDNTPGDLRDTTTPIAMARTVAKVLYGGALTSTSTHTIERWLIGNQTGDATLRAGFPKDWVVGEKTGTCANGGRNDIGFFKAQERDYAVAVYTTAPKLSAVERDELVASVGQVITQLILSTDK

Molecule `CC(C)C[C@@H]1NC(=O)[C@H](C(C)C)NC(=O)[C@H](CCC(=O)O)NC(=O)[C@@H](NC(=O)[C@H](C)N)CSSC[C@@H](C(=O)N[C@@H](CO)C(=O)NCC(N)=O)NC(=O)CNC(=O)[C@H]([C@@H](C)O)NC(=O)[C@H](Cc2c[nH]c3ccccc23)NC(=O)[C@H](CC(=O)O)NC(=O)[C@H](Cc2ccc(O)cc2)NC(=O)[C@H](CO)NC1=O` [MP1.1] (H-ACEVLSYDWTGCSG-NH2; disulfide 2-12) showed a Kd at aldolase (PT1) [1] of 0.6 nM. Besides, the “discrepancy between KD by yeast surface titration and by SPR” value on aldolase (PT1) [2] is given as ~ 500 fold.
For `CC[C@H](C)[C@@H]1NC(=O)[C@H](C(C)C)NC(=O)[C@H](Cc2ccc(O)cc2)NC(=O)[C@H](Cc2ccccc2)NC(=O)[C@H](CCC(N)=O)NC(=O)[C@@H]2CCCN2C(=O)[C@H](Cc2c[nH]cn2)NC(=O)[C@H](Cc2ccc(O)cc2)NC(=O)[C@H](Cc2c[nH]cn2)NC(=O)[C@@H](NC(=O)[C@H](C)N)CSSC[C@@H](C(=O)N[C@@H](CO)C(=O)NCC(N)=O)NC1=O` [MP2.2] (H-ACHYHPQFYVICSG-NH2; disulfide 2-12), the “tighter binding to PT2 than MP2.5” value at streptavidin (PT2) (ratio of KDapp values) came to 3 fold.
As for `CC[C@H](C)[C@@H]1NC(=O)[C@H](Cc2c[nH]c3ccccc23)NC(=O)[C@H]([C@@H](C)O)NC(=O)[C@H](Cc2c[nH]c3ccccc23)NC(=O)[C@H](CC(=O)O)NC(=O)[C@H](CCCNC(=N)N)NC(=O)[C@@H](NC(=O)[C@H](C)N)CSSC[C@@H](C(=O)N[C@@H](CO)C(=O)NCC(N)=O)NC(=O)[C@H](CCC(N)=O)NC1=O` [MP5.1] (H-ACRDWTWIQCSG-NH2; disulfide 2-10), at α-chymotrypsin (PT5) (ratio of KDapp values), the “higher binding affinity to PT5 than MP5.2” value amounted to 2 fold and the “tighter binding to PT5 than MP5.5” value is recorded as 5 fold.
For orientation: Ki means a measure of affinity in units of concentration, obtained from inhibition or displacement. On to `CC[C@H](C)[C@@H]1NC(=O)[C@H]([C@@H](C)O)NC(=O)CNC(=O)[C@H](CCCNC(=N)N)NC(=O)[C@H](CC(C)C)NC(=O)[C@@H]2CSSC[C@@H](C(=O)N[C@@H](CO)C(=O)NCC(N)=O)NC(=O)[C@H](CSSC[C@H](NC(=O)[C@H](C)N)C(=O)N[C@@H](C)C(=O)N[C@@H](Cc3c[nH]c4ccccc34)C(=O)N2)NC1=O` [MP5.4.1] (H-ACAWCLRGTICCSG-NH2; disulfide 2-11, 5-12), for which the inhibition constant (Ki) in [3] was 50.8 nM.
The same measure, in the same setting: the figure for `CC[C@H](C)[C@H](NC(=O)[C@@H](NC(=O)CNC(=O)[C@H](CCCNC(=N)N)NC(=O)[C@H](CC(C)C)NC(=O)[C@@H]1CSSC[C@H](NC(=O)[C@H](C)N)C(=O)N[C@@H](C)C(=O)N[C@@H](Cc2c[nH]c3ccccc23)C(=O)N1)[C@@H](C)O)C(=O)N[C@H]1CSSC[C@@H](C(=O)N[C@@H](CO)C(=O)NCC(N)=O)NC1=O` [MP5.4.2] (H-ACAWCLRGTICCSG-NH2; disulfide 2-5, 11-12) is 11.3 nM.
“ACAWCLRGTICCSG (also: bicyclic or more (positions not given here)) [MP5.4]”: on α-chymotrypsin (PT5) (ratio of KDapp values), the “tighter binding to PT5 than MP5.5” value stood at 46 fold. The Kd on α-chymotrypsin (PT5) (read-out: KDapp, yeast-displayed peptide vs soluble PT5, text value) turned out to be 0.2 nM.
With “ACCYRIYCPCSG (also: bicyclic or more (positions not given here)) [MP5.3]”, the “tighter binding to PT5 than MP5.5” value on α-chymotrypsin (PT5) (ratio of KDapp values) came out at 3 fold.
Take “ACHYHPQFYMRCSG (disulfide 2-12 (inferred)) [MP2.6]”: the “tighter binding to PT2 than MP2.4” value on streptavidin (PT2) (ratio of KDapp values) is 6 fold. The Kd on streptavidin (PT2) (read-out: KDapp, yeast-displayed peptide vs soluble PT2, text value) is 0.2 to 0.3 nM.
“ACIMVHYDRVECSG (disulfide 2-12 (inferred)) [MP2.3]”: in the experiment on strep-tactin (PH2.1), the “tighter binding to PH2.1 than to PT2” value is reported as approximately 2 fold.
For “ACLVGPYYMLDCSG (disulfide 2-12 (inferred)) [MP4.1]”, on carbonic anhydrase (PT4), the “higher binding affinity for PT4 than MP4.4” value is reported as 16 fold, the “tighter binding to PT4 than MP4.2” value was 4 fold and the “tighter binding to PT4 than MP4.3” value is 9 fold.
As for “ACSMCHPQGDFCYWACSG (also: bicyclic or more (positions not given here)) [MP2.1]”, in the experiment with strep-tactin (PH2.1), the “tighter binding to PH2.1 than to PT2” value is ~ 10 fold.
On to “H-TVLRGCWTFSFPPKPCI-NH2 [HECI, reference compound]”, for which the Ki at α-chymotrypsin was 3900 nM.
For the molecule “MP3.2.1: chemically synthesised ‘two rings’ isomer of MP3.2 (ACRYICLSFRHCGWFCSG-NH2; disulfide 2-12, 6-16; N-terminus assumed; SMILES CC[C@H](C)[C@@H]1NC(=O)[C@H](Cc2ccc(O)cc2)NC(=O)[C@H](CCCNC(=N)N)NC(=O)[C@@H](NC(=O)[C@H](C)N)CSSC[C@@H]2NC(=O)[C@H](Cc3c[nH]cn3)NC(=O)[C@H](CCCNC(=N)N)NC(=O)[C@H](Cc3ccccc3)NC(=O)[C@H](CO)NC(=O)[C@H](CC(C)C)NC(=O)[C@H](CSSC[C@@H](C(=O)N[C@@H](CO)C(=O)NCC(N)=O)NC(=O)[C@H](Cc3ccccc3)NC(=O)[C@H](Cc3c[nH]c4ccccc34)NC(=O)CNC2=O)NC1=O)”, in experiment [4], the “interaction with immobilised PT3 (SPR), in words” value is given as “no or very weak interactions”.
On to “MP3.2.2: chemically synthesised ‘two rings’ isomer of MP3.2 (ACRYICLSFRHCGWFCSG-NH2; disulfide 12-16, 2-6; N-terminus assumed; SMILES CC[C@H](C)[C@@H]1NC(=O)[C@H](Cc2ccc(O)cc2)NC(=O)[C@H](CCCNC(=N)N)NC(=O)[C@@H](NC(=O)[C@H](C)N)CSSC[C@@H](C(=O)N[C@@H](CC(C)C)C(=O)N[C@@H](CO)C(=O)N[C@@H](Cc2ccccc2)C(=O)N[C@@H](CCCNC(=N)N)C(=O)N[C@@H](Cc2c[nH]cn2)C(=O)N[C@H]2CSSC[C@@H](C(=O)N[C@@H](CO)C(=O)NCC(N)=O)NC(=O)[C@H](Cc3ccccc3)NC(=O)[C@H](Cc3c[nH]c4ccccc34)NC(=O)CNC2=O)NC1=O)”, for which the “interaction with immobilised PT3 (SPR), in words” value in [4] is given as “no or very weak interactions”.
